# Test results from ChEMBL document CHEMBL4138128, “Structural design, synthesis and pharmacological evaluation of thiazoles against Trypanosoma cruzi” (Eur J Med Chem, 2017).
# pIC50: −log10 of the molar value.
# Columns and labels:
# Trypanosoma cruzi [1] = experiment: Antitrypanosomal activity against bloodstream trypomastigote stage of Trypanosoma cruzi Y infected in monkey LLC-MK2 cells assessed as reduction in parasite motility measured after 24 hrs by neubauer chamber method; type: functional, organism-based; conditions: LLC-MK2, 24 h
# Outline: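 Y strain trypomastigotes from LLC-MK2 supernatants, 4x10^5/well, incubated 24 h at 37°C, 5% CO2 with five concentrations; viable parasites counted by motility in Neubauer chamber. Inhibition versus untreated cultures; IC50 by non-linear regression; benznidazole reference.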
# [2] = Cytotoxicity against mouse J774 cells assessed as reduction in cell viability after 72 hrs by alamar blue assay; type: cell-based
# Outline: (§1)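 H9c2 or J774 cells (1 x 10^4/well) in DMEM/10% FBS preincubated 24 h, then exposed 72 h to six concentrations (0.41 to 100 µM) in triplicate, DMSO under 1%. Viability by AlamarBlue, read after 6 h at 570/600 nm; CC50 from three independent experiments; gentian violet positive control.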
# [3] = Cytotoxicity against rat H9c2 cells assessed as reduction in cell viability after 72 hrs by alamar blue assay; type: cell-based; outline: as §1
# [4] = molecular target: Cruzipain (Trypanosoma cruzi) (UniProt P25779); experiment: Inhibition of recombinant Trypanosoma cruzi cruzain at 10 uM preincubated for 10 mins followed by Z-FR-AMC substrate addition measured for 5 mins at 12 secs time interval by […] relative to control
# Outline: (§2)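 Cruzain 0.5 nM in 0.1 M sodium acetate pH 5.5, 1 mM beta-mercaptoethanol, 0.01% Triton X-100, 25 °C; 10 min preincubation, then Z-FR-AMC 2.5 µM (Km 1 µM). Fluorescence (ex 340, em 440) read continuously 5 min; initial rates versus DMSO control. Screens at 10 µM, two independent runs in triplicate; IC50 from at least seven concentrations, four-parameter fit, at least two curves.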
# [5] = Solubility of the compound in pH 5.5 sodium acetate buffer at 10 uM; conditions: pH 5.5, 10 µM
# Cruzipain = Cruzipain (Trypanosoma cruzi, UniProt P25779); experiment: Inhibition of recombinant Trypanosoma cruzi cruzain preincubated for 10 mins followed by Z-FR-AMC substrate addition measured for 5 mins at 12 secs time interval by flow cytometry relative to control; outline: as §2
# Trypanosoma cruzi [6] = experiment: Antitrypanosomal activity against Trypanosoma cruzi Y trypomastigotes infected in mouse J774 cells measured after […] by contrast phase microscopic method; type: functional, organism-based
# [7] = Cytotoxicity against mouse J774 cells; type: cell-based; outline: as §1
# Sequence of Cruzipain (Trypanosoma cruzi) (P25779 123-467 limits assumed): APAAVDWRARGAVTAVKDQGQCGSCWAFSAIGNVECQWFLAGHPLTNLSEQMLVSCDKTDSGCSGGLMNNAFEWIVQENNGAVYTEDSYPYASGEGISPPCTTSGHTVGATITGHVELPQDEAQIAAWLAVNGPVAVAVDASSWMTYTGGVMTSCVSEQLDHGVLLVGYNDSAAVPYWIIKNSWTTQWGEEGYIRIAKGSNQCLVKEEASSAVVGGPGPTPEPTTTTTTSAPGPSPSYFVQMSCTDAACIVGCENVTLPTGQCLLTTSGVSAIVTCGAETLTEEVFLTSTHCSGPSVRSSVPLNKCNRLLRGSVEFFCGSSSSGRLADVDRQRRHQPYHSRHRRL
# Sequence of Cruzipain (P25779 whole entry): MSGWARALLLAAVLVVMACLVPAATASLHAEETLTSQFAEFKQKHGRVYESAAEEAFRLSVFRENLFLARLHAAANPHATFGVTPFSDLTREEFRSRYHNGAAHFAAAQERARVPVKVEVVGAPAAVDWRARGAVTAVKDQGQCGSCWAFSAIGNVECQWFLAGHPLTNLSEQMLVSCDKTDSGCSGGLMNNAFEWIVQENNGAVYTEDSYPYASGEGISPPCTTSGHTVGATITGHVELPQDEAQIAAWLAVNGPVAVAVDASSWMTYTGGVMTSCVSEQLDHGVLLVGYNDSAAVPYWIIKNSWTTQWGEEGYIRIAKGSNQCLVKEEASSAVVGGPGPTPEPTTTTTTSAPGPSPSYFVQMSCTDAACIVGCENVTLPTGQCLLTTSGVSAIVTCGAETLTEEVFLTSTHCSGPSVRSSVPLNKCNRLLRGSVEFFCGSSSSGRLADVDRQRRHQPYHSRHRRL
pIC50 (Trypanosoma cruzi [1]),inhibition [4],solubility [5],pIC50 (Cruzipain),pIC50 (Trypanosoma cruzi [6]),Structure (SMILES),CC50 at 72 h [2],CC50 at 72 h [3],CC50 [7]
< 4.30,35%,Soluble,–,–,C/C(=N\Nc1nc(-c2ccc(Cl)cc2Cl)cs1)c1ccc(Cl)c(Cl)c1,> 50 µM,> 50 µM,–
4.72,74%,Soluble,–,–,C/C(=N\Nc1nc(-c2ccc(Br)cc2)c(C)s1)c1ccc(Cl)c(Cl)c1,> 50 µM,> 50 µM,–
< 4.30,12%,Soluble,–,–,C/C(=N\N=c1\scc(-c2ccccc2)n1C)c1ccc(Cl)c(Cl)c1,> 50 µM,> 50 µM,–
< 4.30,50%,Soluble,–,–,C/C(=N\Nc1nc(CCl)cs1)c1ccc(Cl)c(Cl)c1,> 50 µM,> 50 µM,–
4.77,32%,Soluble,–,–,C/C(=N\Nc1nc(-c2ccncc2)cs1)c1ccc(Cl)c(Cl)c1,39.8 µM,41.9 µM,–
< 4.30,–,Soluble,–,–,C/C(=N\Nc1nc(-c2cccc([N+](=O)[O-])c2)cs1)c1ccc(Cl)c(Cl)c1,> 50 µM,> 50 µM,–
4.98,84%,Soluble,5.05,–,C/C(=N\Nc1nc(C)c(C)s1)c1ccc(Cl)c(Cl)c1,41.8 µM,> 50 µM,–
< 4.30,31%,Soluble,–,–,C/C(=N\Nc1nc(-c2ccc(Cl)cc2)cs1)c1ccc(Cl)c(Cl)c1,> 50 µM,> 50 µM,–
< 4.30,–,Soluble,–,–,C/C(=N\Nc1nc(-c2ccc(Cl)c(Cl)c2)cs1)c1ccc(Cl)c(Cl)c1,> 50 µM,> 50 µM,–
4.75,76%,Soluble,–,–,C/C(=N\Nc1nc(-c2ccccc2)c(C)s1)c1ccc(Cl)c(Cl)c1,> 50 µM,> 50 µM,–
4.32,75%,Soluble,–,–,C/C(=N\Nc1nc(-c2ccc(C)cc2)cs1)c1ccc(Cl)c(Cl)c1,> 50 µM,> 50 µM,–
–,–,–,–,5.15,C/C(=N\N=C(\N)S)c1ccc(Cl)c(Cl)c1,–,–,> 100 µM
< 4.30,–,Soluble,–,–,C/C(=N\Nc1nc(-c2ccc([N+](=O)[O-])cc2)cs1)c1ccc(Cl)c(Cl)c1,> 50 µM,> 50 µM,–
4.77,41%,Soluble,–,–,COc1ccc(-c2csc(N/N=C(\C)c3ccc(Cl)c(Cl)c3)n2)cc1,> 50 µM,> 50 µM,–
< 4.30,44%,Soluble,–,–,C/C(=N\Nc1nc(-c2ccc3ccccc3c2)cs1)c1ccc(Cl)c(Cl)c1,> 50 µM,> 50 µM,–
< 4.30,43%,Soluble,–,–,C/C(=N\Nc1nc(-c2ccc(Br)cc2)cs1)c1ccc(Cl)c(Cl)c1,> 50 µM,> 50 µM,–
4.77,97%,Soluble,6.22,–,C/C(=N\Nc1nc(C)cs1)c1ccc(Cl)c(Cl)c1,33.7 µM,26.1 µM,–
< 4.30,44%,Soluble,–,–,C/C(=N\Nc1nc(-c2ccc(-c3ccccc3)cc2)cs1)c1ccc(Cl)c(Cl)c1,> 50 µM,> 50 µM,–
5.22,38%,Soluble,–,–,C/C(=N\Nc1nc(-c2ccc(Cl)c(Cl)c2Cl)cs1)c1ccc(Cl)c(Cl)c1,21.3 µM,17 µM,–
–,–,–,–,–,CN(C)c1ccc(C(=C2C=CC(=[N+](C)C)C=C2)c2ccc(N(C)C)cc2)cc1 [GENTIAN VIOLET],–,1.5 µM,–
< 4.30,59%,Soluble,–,–,C/C(=N\Nc1nc(-c2ccccc2)cs1)c1ccc(Cl)c(Cl)c1,> 50 µM,> 50 µM,–
< 4.30,32%,Soluble,–,–,C/C(=N\Nc1nc(-c2ccc(F)cc2)cs1)c1ccc(Cl)c(Cl)c1,> 50 µM,> 50 µM,–
< 4.30,31%,Soluble,–,–,C/C(=N\N=c1\scc(-c2ccccc2)n1-c1ccccc1)c1ccc(Cl)c(Cl)c1,> 50 µM,> 50 µM,–
